Eight compounds from ChEMBL document CHEMBL1146457, “Tetrahydrofuran lignans from Nectandra megapotamica with trypanocidal activity” (J Nat Prod, 2004) can be followed below.

pIC50: −log10 of the molar value.

The test system of experiment [1] is Trypanosoma cruzi. Description: Trypanocidal activity against Trypanosoma cruzi Y trypomastigotes infected in mouse macrophage at 8 uM. It is filed as functional. The method, boiled down:
(§1)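 Trypomastigotes were harvested from mouse macrophage cultures, about 2 × 10^6 parasites/mL, in RPMI 1640 in 96-well plates. Compounds were dissolved in DMSO and diluted in blood to final 2.0, 8.0 and 32.0 µM, with 1% DMSO. Plates were incubated at 4 °C, and percent lysis was read by MTT colorimetry, in triplicate. Negative control: infected blood plus DMSO.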

Experiment [2] has as its system Trypanosoma cruzi. Description: Antitrypanosomal activity against Trypanosoma cruzi Y trypomastigotes infected in mouse macrophage. It is filed as functional, organism-based. In short, it runs like this:
as §1

In experiment [3] the test system is Trypanosoma cruzi. Description: Trypanocidal activity against Trypanosoma cruzi Y trypomastigotes infected in mouse macrophage at 32 uM. It is filed as functional. In short, it runs like this: as §1
Experiment [4] deals with Trypanosoma cruzi. Put plainly: Trypanocidal activity against Trypanosoma cruzi Y trypomastigotes infected in mouse macrophage at 2 uM. It is filed as functional. In short, it runs like this:
as §1

Experiment [5] concerns Trypanosoma cruzi. Description: Trypanocidal activity against Trypanosoma cruzi Y trypomastigotes infected in mouse macrophage at 250 ug/ml. It is filed as functional, organism-based. The method, boiled down: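 Positive-control wells had gentian violet at 250 µg/mL against trypomastigotes from mouse macrophage cultures, about 2 × 10^6 parasites/mL, in RPMI 1640 in blood. Incubation was at 4 °C, and percent lysis was measured by MTT colorimetric method, in triplicate.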

The term pIC50 denotes the IC50 on a negative log10 scale, so that one unit is a factor of ten. A higher pIC50 goes with a low IC50. In the case of `COc1cc([C@H]2O[C@@H](c3ccc(OC)c(OC)c3)[C@@H](C)[C@@H]2C)ccc1O` [ARISTOLIGNIN], the Activity in experiment [1] is given as 46.8%; in experiment [3], 47.6%; in experiment [4] it was 34.2%. In experiment [2], this compound showed a pIC50 of 4.46.

For the compound `COc1ccc([C@@H]2O[C@H](c3ccc4c(c3)OCO4)[C@@H](C)[C@@H]2C)cc1OC` [CALOPIPTIN], the values for the Activity in experiment [1], in experiment [3] and in experiment [4] were 49.2%, 60.3% and 21.4%, respectively. In experiment [2], this compound gave a pIC50 of 4.90.

As to `COc1ccc([C@H]2O[C@@H](c3ccc(OC)c(OC)c3)[C@H](C)[C@@H]2C)cc1OC` [GALGRAVIN], the Activity is reported as 56.3% in experiment [1], 59.9% in experiment [3] and 44% in experiment [4]. Moreover, the pIC50 in experiment [2] was 5.36.

In the case of `COc1ccc([C@H]2O[C@H](c3ccc(OC)c(OC)c3)[C@@H](C)[C@H]2C)cc1OC` [GANSCHISANDRINE], the Activity in experiment [1] came to 49.2%; in experiment [3], 55.6%; in experiment [4] it was 36.5%. This compound showed a pIC50 in experiment [2] of 4.91.

With `CN(C)c1ccc(C(=C2C=CC(=[N+](C)C)C=C2)c2ccc(N(C)C)cc2)cc1` [GENTIAN VIOLET], the pIC50 in experiment [5] is 4.12.

In the case of `COc1ccc([C@@H]2O[C@H](c3ccc4c(c3)OCO4)[C@@H](C)[C@H]2C)cc1OC` [MACHILIN G], the Activity in experiment [1] is listed as 53.6%; in experiment [3], 94%; in experiment [4] it was 54.8%. The pIC50 in experiment [2] was 5.66.

As to `COc1cc([C@H]2O[C@@H](c3ccc(OC)c(OC)c3)[C@H](C)[C@@H]2C)ccc1O` [NECTANDRIN A], the Activity in experiment [1] amounted to 13.5%; in experiment [3] it was 18%; in experiment [4], 10.2%. Besides, the pIC50 in experiment [2] was 1.76.

Consider `COc1cc([C@H]2O[C@@H](c3ccc(O)c(OC)c3)[C@H](C)[C@@H]2C)ccc1O` [NECTANDRIN B], for which the values for the Activity in experiment [1], in experiment [3] and in experiment [4] were 25%, 48% and 23%, respectively. The pIC50 in experiment [2] was 4.33.
